MrgX1 PAM: human MrgX1 positive allosteric modulation, primary screen. AID 588675. B-score at 10 µM. MrgX1-HEK293, Fluo-4 calcium flux, FDSS; hits give high values. Q96LB2. 310,000 tested, 0.63% active;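 active = plate-corrected calcium response at least 3 library SD above typical, normal starting fluorescence, not activating the receptor alone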;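 note: compound read alongside a low EC10 to EC30 dose of BAM8-22 agonist; peak minus trough fluorescence over baseline measured at the second addition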
Target sequence (Q96LB2 whole entry, looked up): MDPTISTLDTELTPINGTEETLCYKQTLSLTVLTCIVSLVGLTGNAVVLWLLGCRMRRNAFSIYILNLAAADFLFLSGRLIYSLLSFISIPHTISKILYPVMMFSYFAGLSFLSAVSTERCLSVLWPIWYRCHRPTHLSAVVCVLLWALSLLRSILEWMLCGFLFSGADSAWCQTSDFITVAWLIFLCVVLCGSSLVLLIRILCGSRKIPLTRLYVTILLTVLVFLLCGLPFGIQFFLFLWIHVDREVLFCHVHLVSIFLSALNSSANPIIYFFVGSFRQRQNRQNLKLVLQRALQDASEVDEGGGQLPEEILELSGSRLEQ
RGS4 act: potentiators or activators of RGS4. 310,000 tested, 0.92% active. B-score at 10 µM. AID 463111. HEK293 M3R/inducible RGS4, carbachol calcium flux Fluo4; hits give low values;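 active = B-score of the integrated calcium signal more than 4 SD below the library mean, with starting fluorescence not abnormally high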;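 note: negative B-score means reduced calcium response which marks RGS4 activation or potentiation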
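Assay system: Inducible-RGS4 HEK293 cells carrying M3 receptor | Schedule: Compound preincubation 20 min at room temperature before agonist | Signal: Kinetic calcium fluorescence imaging with Fluo4-AM dye, 2 µM | Read-out basis: B score from integrated fluorescence ratio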
MrgX1 ag: human MrgX1 receptor agonism, primary screen | MrgX1-HEK293 cells, Fluo-4 calcium fluorescence, agonist mode; hits give high values | B-score at 10 µM | 310,000 tested, 0.44% active | Q96LB2;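 active = calcium response B-score plate-corrected fluorescence ratio at least 3 library SD, with starting fluorescence B-score inside 5 SD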
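Test system: HEK293 cells stably expressing human MrgX1 receptor; Input: fifteen thousand cells per well; Dosing: compound delivered in addition one of three; Schedule: overnight seeding, then 1 h dark dye loading; Technique: Fluo-4 NW calcium fluorescence; Measure: B-scored fluorescence response ratio; Controls: positive and negative controls per plate.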
RGS4 block: inhibitors of human RGS4 | P49798 | 310,000 tested, 0.45% active | B-score at 10 µM | AID 463165 | HEK293 M3R/RGS4 inducible, Fluo-4 calcium flux; hits give high values; triggered by carbachol at its EC20;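 active = B-score, a plate-corrected calcium signal, over three deviations above library mean, with baseline fluorescence within five deviations of library mean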;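 note: RGS4 expression induced by doxycycline in cells with stable M3 receptor; B-score is computed from the integrated fluorescence ratio over baseline after carbachol; higher B-score means a larger calcium signal and so more RGS4 inhibition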
Target sequence (P49798 whole entry, looked up): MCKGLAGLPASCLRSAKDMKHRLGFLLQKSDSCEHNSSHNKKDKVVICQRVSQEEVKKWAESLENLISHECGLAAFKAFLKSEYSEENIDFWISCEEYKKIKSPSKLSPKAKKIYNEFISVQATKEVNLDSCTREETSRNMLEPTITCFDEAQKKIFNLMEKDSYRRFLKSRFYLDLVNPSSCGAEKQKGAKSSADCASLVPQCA
MrgX1 antag: antagonists of human MrgX1 receptor; Q96LB2; MRGX1-HEK293 calcium flux, Fluo-4, BAM8-22 antagonism; hits give low values; 310,000 tested, 1.3% active; AID 588676; B-score at 10 µM;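 active = calcium-response B-score plate-corrected more than 3 library SD below zero, starting fluorescence within 5 deviations, no agonist response on first addition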;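 note: peak minus trough fluorescence over baseline after final BAM8-22 challenge near maximal dose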
Large screens that a line does not name were inactive. Hits are enriched below; roughly 3.5% of the tested compounds scored in any of these assays.

Cc1onc(-c2ccccc2)c1C(=O)NNC(=S)NC(=O)/C=C/c1cccs1	MrgX1 ag 58.1
COc1ccc(/C(=C/c2ccc(OC(F)F)c(OC)c2)C(=O)O)cc1OC	MrgX1 antag -5.8
O=C(COC(=O)C1CCN(c2ccc(C(F)(F)F)cn2)CC1)c1ccc(F)cc1	none
c1ccc(CCN(Cc2ccccc2)C2CCN(C3CCCC3)CC2)cc1	none
Cc1ccc(C(=O)NNC(=O)c2ccc(SCC3CCCO3)c([N+](=O)[O-])c2)cc1 (configuration not stated)	MrgX1 antag -6.68
C=CCSc1nc(Oc2ccccc2)c2sccc2n1	none
COc1cccc(C=O)c1OCCCOc1cccc2cccnc12	MrgX1 ag 33
OC(CCN1CCCC1)(c1ccccc1)C1CCCCC1 (configuration not stated)	none
C/C(=N\NC(=S)NCCc1ccccc1)c1ccc(Cl)cc1Cl	RGS4 act -9.09
CCN=C1S/C(=C\c2cc(Cl)c(OC)c(OC)c2)C(=O)N1CC	none
COc1ccc(/C=C/c2cccc[n+]2C)c(O)c1	none
O=C(C[n+]1cc(-c2ccccc2)n2c1CCC2)N1c2ccccc2Sc2ccccc21	none
NC1=NC(=O)/C(=C/c2ccc(-c3ccc(S(N)(=O)=O)cc3)o2)S1	MrgX1 antag -4.7
CCC1=NN(C(=O)c2ccc([N+](=O)[O-])cc2)C(O)(c2ccccc2)C1 (configuration not stated)	MrgX1 PAM 14
NC(=O)N/N=C/c1ccccc1OCC(=O)NCc1ccccc1	MrgX1 antag -4.8
N#CC1=C(N)N2C(=C(C#N)C1c1ccccc1)Sc1ccccc12 (configuration not stated)	none
O=C1N=C(N2CCOCC2)S/C1=C/c1ccc(-c2ccccc2Cl)o1	none
Cc1ccc(-n2c(SCC(N)=O)nnc2-c2ccc(S(=O)(=O)N3CCCCC3)cc2)c(C)c1	RGS4 act -7.1
Cc1oc(-c2ccccc2F)nc1CS(=O)(=O)CC(=O)NC1CCCC1	none
Cc1ccc(C2C(C#N)=C(N)Oc3n[nH]c(-c4ccccc4)c32)o1 (configuration not stated)	MrgX1 ag 50.2
CC(C)Oc1ccc(Cn2c(-c3ccco3)n[nH]c2=S)cc1	RGS4 act -7.35
O=C(Nc1cccc(/C=C/c2ccccn2)c1)c1ccc(-n2cncn2)c([N+](=O)[O-])c1	RGS4 act -7.72
CN1C2CCC1CC(NC(=O)c1ccc(Cl)cc1)C2 (configuration not stated)	none
Cc1nn(CC(=O)Nc2ccc(C(C)C)cc2)c(C)c1[N+](=O)[O-]	MrgX1 antag -7.1
Cc1ccc(C)c(C(=O)C(C)Sc2nc3nn(-c4ccccc4)c(=O)c-3c3n2CCCCC3)c1 (configuration not stated)	none
CCC(=O)Nc1nc(C)c(-c2csc(Nc3cccc(O)c3)n2)s1	RGS4 act -7.3, MrgX1 antag -5.4
CCN(CC)c1ccc(CN2CCC(C(=O)NCc3ccc(C)cc3)CC2)cc1	none
Cc1ccc(-c2csc(N/N=C/C=C/c3ccccc3)n2)cc1	MrgX1 antag -5.4
COc1ccc(/C=C2\SC(=S)N(CCC(=O)Nc3ccccc3C(=O)O)C2=O)cc1	none
Cc1sc2nc(CSC(C)C(=O)N(C)CC(=O)Nc3ccccc3C(F)(F)F)[nH]c(=O)c2c1C (configuration not stated)	RGS4 act -7.1
COCCOC1CCN(C(=O)c2cc(COc3ccc(F)cc3F)on2)CC1	none
COCCn1c(=NC(=O)/C=C/c2ccccc2)sc2cc(NC(C)=O)ccc21	MrgX1 antag -4.9
C#CCOCCOCCOCCNc1nc(N2CCN(C(=O)CCCCCCCCCCNC(=O)[C@H]([C@@H](C)CC)n3cc(CCCCN=C(N)N)nn3)CC2)nc(N2CCN(C(=O)CCCCCCCCCCNC(=O)[C@H]([C@@H](C)CC)n3cc(CCCCN=C(N)N)nn3)CC2)n1	MrgX1 ag 38 (no result: RGS4 act, RGS4 block)
CC(C)c1ccc(S(=O)(=O)N2CCN(C(=O)C3CCCC3)CC2)cc1	none
COc1ccc(C(O)(C2CCCCC2)C(CN2CCOCC2)c2ccccc2)cc1 (configuration not stated)	none
O=C(CCc1ccccc1)N1CCCC(Nc2ccc(F)cc2)C1 (configuration not stated)	none
Nc1nc(F)nc2c1ncn2[C@@H]1O[C@H](CO)[C@@H](O)[C@@H]1O	none
COc1cccc(-c2c(C(=O)N/N=C(\C)c3ccco3)nnn2-c2nonc2N)c1	none
Cc1ccc(C)c(-c2cc(C(=O)Nc3cccc(C(=O)O)c3)c3ccccc3n2)c1	none
O=[N+]([O-])c1ccc(-c2csc(N3CCCCCC3)n2)cc1	MrgX1 PAM 9.1
C#CCOCCOCCOCCNc1nc(N2CCN(C(=O)CCCCCCCCCCNC(=O)[C@H]([C@@H](C)CC)n3cc(CCCCCN)nn3)CC2)nc(N2CCN(C(=O)CCCCCCCCCCNC(=O)[C@H]([C@@H](C)CC)n3cc(CCCCN=C(N)N)nn3)CC2)n1	MrgX1 ag 81 (no result: RGS4 act, RGS4 block)
Cc1cccc[n+]1C1C(c2ccccc2)C(C#N)=C(C(=C=[N-])C#N)NC1(O)C1CC1 (configuration not stated)	MrgX1 ag 43
COc1ccc(/C=N\NC(=O)c2cc3c(ccc4ccccc43)o2)cc1O	RGS4 act -7.2
CC[C@H]1CC2CN3CCc4c([nH]c5c([C@H]6C[C@H]7[C@H](CC)CN(C)[C@@H](Cc8c6[nH]c6ccccc86)[C@H]7C(=O)OC)c(OC)ccc45)C(C(=O)OC)(C2)C13	RGS4 block 8.8
COc1ccc(-n2cccc2/C=C/[N+](=O)[O-])cc1	MrgX1 ag 33
C/C(=N\O)c1ccccc1C(=O)O	MrgX1 antag -6.2
O=C(NCCc1ccccc1)C(=O)NCCC1CCCCN1S(=O)(=O)c1cccs1 (configuration not stated)	none
Cc1[nH]c(C)c(S(=O)(=O)Nc2ccc(OC(F)(F)F)cc2)c1C(=O)N1CCCCC1	none
CCN(CC)c1ccc(/C=N/N2C(C)CCCC2C)c(O)c1 (configuration not stated)	MrgX1 PAM 7.7
CC(C)(C)NCC(O)(c1ccc(Cl)cc1)c1ccc(Cl)cc1	none
Cc1ccc2nc(SCC(=O)Nc3cc(C)on3)nc(=O)n2c1	none
CCCCCC(=O)NC(=S)NC1C2CC3CC(C2)CC1C3 (configuration not stated)	none
CCCCC[C@H](O)/C=C/[C@H]1CCC(=O)[C@@H]1CCCCCCC(=O)N1CCCCC1CO (some centres not stated)	RGS4 act -8.47, MrgX1 ag 48.3
COc1cc(C)ccc1OCCOCCN(C)Cc1ccccc1	MrgX1 antag -6.5
CC(C)c1ccc(C2C3CSCC=C3C(C#N)=C(N)C2(C#N)C#N)cc1 (configuration not stated)	RGS4 act -8.7
C=CCOc1ccc(/C=C2\SC(=S)N(NS(=O)(=O)c3ccc(C)cc3)C2=O)cc1	RGS4 act -7.03
C[C@@H](NC(=O)/C(C#N)=C/c1ccc(O)c(O)c1)c1ccccc1	none (no result: RGS4 act, RGS4 block)
N#CC(C#N)=C(Nc1ccc(F)cc1)SCc1cccc(Br)c1	none
COc1ccc(-c2csc(NC(=O)C3CCCO3)n2)cc1 (configuration not stated)	RGS4 act -7.02

Screens from PubChem BioAssay.
